# Source: ChEMBL document CHEMBL1914440, “Discovery of potent, selective, and orally bioavailable alkynylphenoxyacetic acid CRTH2 (DP2) receptor antagonists for the treatment of allergic inflammatory diseases” (J Med Chem, 2011)
# Target: T1, Prostaglandin D2 receptor 2 (Homo sapiens, UniProt Q9Y5Y4)
# T1 sequence (Q9Y5Y4 whole entry): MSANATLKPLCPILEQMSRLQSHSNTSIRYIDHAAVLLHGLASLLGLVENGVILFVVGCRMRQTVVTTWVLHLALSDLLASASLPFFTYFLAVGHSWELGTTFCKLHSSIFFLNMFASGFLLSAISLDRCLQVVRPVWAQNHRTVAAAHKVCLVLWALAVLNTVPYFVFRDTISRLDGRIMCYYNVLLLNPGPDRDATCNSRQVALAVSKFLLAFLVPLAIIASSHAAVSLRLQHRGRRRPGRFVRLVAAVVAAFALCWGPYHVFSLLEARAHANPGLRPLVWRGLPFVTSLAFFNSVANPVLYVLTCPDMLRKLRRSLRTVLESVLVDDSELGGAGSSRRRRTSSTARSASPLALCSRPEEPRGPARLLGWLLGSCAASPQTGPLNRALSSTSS
# Experiment: Displacement of [3H]PGD2 from human CRTH2 expressed in chinese hamster CHO cells by liquid scintillation counting
# Format: cell-based
# Outline: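 Scintillation proximity competition assay: 2–5 μg human CRTH2 cell membranes, 1.5 nM [3H]PGD2, WGA-SPA beads, 10 mM HEPES/KOH pH 7.4, 10 mM MnCl2, protease inhibitors, 1% DMSO; 90 min, room temperature, shaking. Nonspecific binding defined with 1 μM PGD2. Ki by Cheng–Prusoff, mean of ≥3 independent dose–response experiments.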
row,SMILES,Ki [nM]
1,O=C(O)COc1ccc(Cl)cc1C#Cc1ccccc1,108
2,Cc1ccc(OCC(=O)O)c(C#Cc2ccccc2Cl)c1,283
3,CS(=O)(=O)c1ccc(C#Cc2cc(Cl)ccc2OCC(=O)O)cc1,86
4,O=C(O)COc1ccc(Cl)cc1C#Cc1ccccc1C(F)(F)F,24
5,O=C(O)COc1ccc(Cl)cc1C#Cc1ccccn1,1120
6,O=C(O)COc1ccc(Cl)cc1C#Cc1cncc(S(=O)(=O)N2CCOCC2)c1,41
7,COc1ccccc1C#Cc1cc(Cl)ccc1OCC(=O)O,190
8,Cc1ccncc1C#Cc1cc(Cl)ccc1OCC(=O)O,25
9,Cc1ccc(S(=O)(=O)NC(C)(C)C)cc1C#Cc1cc(Cl)ccc1OCC(=O)O,5
10,COCc1ccc(C#Cc2cc(Cl)ccc2OCC(=O)O)c(F)c1,22
11,CCCS(=O)(=O)c1cccc(C#Cc2c(OCC(=O)O)ccc3ccccc23)c1,44
12,COc1cccc(-c2ccc(C#Cc3cc(Cl)ccc3OCC(=O)O)cc2S(C)(=O)=O)c1,8
13,O=C(O)COc1ccc(Cl)cc1C#Cc1ccc(F)cc1F,101
14,Cc1cc[n+]([O-])cc1C#Cc1cc(Cl)ccc1OCC(=O)O,17
15,CS(=O)(=O)Nc1cncc(C#Cc2cc(Cl)ccc2OCC(=O)O)c1,19
16,Cc1ccc(S(=O)(=O)N2CCCCC2)cc1C#Cc1cc(Cl)ccc1OCC(=O)O,5
17,CCCS(=O)(=O)c1ccc(C)c(C#Cc2cc(Cl)ccc2OC(C)C(=O)O)c1 (stereo not drawn),1.2
18,O=C(O)COc1ccc(Cl)cc1C#Cc1cccc(C(F)(F)F)c1,92
19,Cc1ccc(S(=O)(=O)N(C)CCN(C)C)cc1C#Cc1cc(Cl)ccc1OCC(=O)O,369
20,CN(c1cncc(C#Cc2cc(Cl)ccc2OCC(=O)O)c1)S(C)(=O)=O,378
21,CCCS(=O)(=O)c1cc(C#Cc2cc(Cl)ccc2OCC(=O)O)c(C)cc1NC(C)=O,1.3
22,Cc1ncccc1C#Cc1cc(Cl)ccc1OCC(=O)O,143

row,SMILES,Ki [nM]
1,O=C(O)COc1ccc(Cl)cc1C#Cc1cccc(S(=O)(=O)CCCO)c1,28
2,Cc1ccc(S(=O)(=O)c2ccccc2)cc1C#Cc1cc(Cl)ccc1OCC(=O)O,6
3,CC1(C)C(O)c2ccc(C#Cc3cc(Cl)ccc3OCC(=O)O)cc2S1(=O)=O (stereo not drawn),33
4,Cc1ncc(S(=O)(=O)N(C)C)cc1C#Cc1cc(Cl)ccc1OCC(=O)O,41
5,O=C(O)COc1cc(F)ccc1C#Cc1ccccc1Cl,4780
6,C[S+]([O-])c1cccc(C#Cc2cc(Cl)ccc2OCC(=O)O)c1 (stereo not drawn),3.2
7,CCS(=O)(=O)c1ccc(C)c(C#Cc2cc(Cl)ccc2OCC(=O)O)c1,8.6
8,CS(=O)(=O)c1cc(C#Cc2cc(Cl)ccc2OCC(=O)O)ccc1-c1cccc(Cl)c1,16
9,CCCS(=O)(=O)c1cccc(C#Cc2cc(-c3ccsc3)ccc2OCC(=O)O)c1,18
10,Cc1ccc(S(=O)(=O)CC(C)C)cc1C#Cc1cc(Cl)ccc1OCC(=O)O,3
11,CCN(Cc1cc(-c2ccc(OC)cn2)ccc1-c1cc(CC(=O)O)ccc1OC)C(=O)C1CC1,5
12,O=C(O)COc1ccc(Cl)cc1C#Cc1cc(CO)ccc1F,73
13,O=C(O)COc1ccc(Cl)cc1C#Cc1ccc(Cl)s1,183
14,CC1(C)C(=O)c2ccc(C#Cc3cc(Cl)ccc3OCC(=O)O)cc2S1(=O)=O,31
15,COCc1ccc(F)c(C#Cc2cc(Cl)ccc2OCC(=O)O)c1,72
16,Cc1ccc(S(=O)(=O)CCO)cc1C#Cc1cc(Cl)ccc1OCC(=O)O,19
17,O=C(O)COc1ccc(Cl)cc1C#Cc1ccc(Cl)cc1,60
18,O=C(O)COc1ccccc1C#Cc1ccccc1Cl,747
19,CCCS(=O)(=O)c1ccc(F)c(C#Cc2cc(Cl)ccc2OC(C)C(=O)O)c1 (stereo not drawn),3
20,CS(=O)(=O)c1cncc(C#Cc2cc(Cl)ccc2OCC(=O)O)c1,60
21,CC(C)S(=O)(=O)c1cc(C#Cc2cc(Cl)ccc2OCC(=O)O)ccc1C(=O)N(C)C,65
22,CC(C)(C)N1C(=O)c2ccc(C#Cc3cc(Cl)ccc3OCC(=O)O)cc2S1(=O)=O,14

row,SMILES,Ki [nM]
1,CCCCCCc1ccncc1C#Cc1cc(Cl)ccc1OCC(=O)O,43
2,COC1(C)c2ccc(C#Cc3cc(Cl)ccc3OCC(=O)O)cc2S(=O)(=O)C1(C)C (stereo not drawn),25
3,CN(C)S(=O)(=O)c1cccc(C#Cc2cc(Cl)ccc2OCC(=O)O)c1,14
4,CCCS(=O)(=O)c1cccc(C#Cc2cc(F)ccc2OCC(=O)O)c1,65
5,CCCS(=O)(=O)c1cccc(C#Cc2c(Cl)cccc2OCC(=O)O)c1,55
6,Cc1ccc(S(=O)(=O)CCc2ccccc2)cc1C#Cc1cc(Cl)ccc1OCC(=O)O,7
7,CS(=O)(=O)c1cc(C#Cc2cc(Cl)ccc2OCC(=O)O)ccc1-c1ccccc1Cl,3.5
8,CCCC(Oc1ccc(Cl)cc1C#Cc1cc(S(=O)(=O)CCC)ccc1C)C(=O)O (stereo not drawn),57
9,CNS(=O)(=O)c1ccc(C)c(C#Cc2cc(Cl)ccc2OCC(=O)O)c1,10
10,CS(=O)(=O)c1cc(C#Cc2cc(Cl)ccc2OCC(=O)O)ccc1-c1ccc(Cl)cc1,14
11,CC(C)Cc1ccncc1C#Cc1cc(Cl)ccc1OCC(=O)O,4.9
12,Cc1ccc(S(=O)(=O)N2CCN(C)CC2)cc1C#Cc1cc(Cl)ccc1OCC(=O)O,21
13,CN(C)C(=O)c1ccc(C#Cc2cc(Cl)ccc2OCC(=O)O)cc1,55
14,COc1ccc(-c2ccc(C#Cc3cc(Cl)ccc3OCC(=O)O)cc2S(C)(=O)=O)cc1,7
15,CC1(O)c2ccc(C#Cc3cc(Cl)ccc3OCC(=O)O)cc2S(=O)(=O)C1(C)C (stereo not drawn),28
16,CS(=O)(=O)c1cc(C#Cc2cc(Cl)ccc2OCC(=O)O)ccc1-c1ccc(C(F)(F)F)cc1,43
17,CS(=O)(=O)Cc1cccc(C#Cc2cc(Cl)ccc2OCC(=O)O)c1,48
18,CCCS(=O)(=O)c1cccc(C#Cc2cc(-c3sc(C)nc3C)ccc2OCC(=O)O)c1,54
19,CCCS(=O)(=O)c1cccc(C#Cc2cc(-c3cccs3)ccc2OCC(=O)O)c1,12
20,O=C(O)COc1ccc(Cl)cc1C#Cc1ccccc1F,47
21,Cn1ccnc1C#Cc1cc(Cl)ccc1OCC(=O)O,1470
22,O=C(O)COc1ccc(Cl)cc1C#Cc1ccccc1Cl,28

row,SMILES,Ki [nM]
1,Cc1ccc(S(=O)(=O)Cc2ccccc2)cc1C#Cc1cc(Cl)ccc1OCC(=O)O,5
2,O=C(O)COc1ccc(Cl)cc1C#Cc1cccc(CO)c1F,41
3,O=C(O)COc1ccc(Cl)cc1C#Cc1ccc2c(c1)S(=O)(=O)C=C2,25
4,Cc1ccc(S(=O)(=O)N(C)CCCN(C)C)cc1C#Cc1cc(Cl)ccc1OCC(=O)O,287
5,Cc1ccc(S(=O)(=O)C(C)C)cc1C#Cc1cc(Cl)ccc1OCC(=O)O,6
6,O=C(O)COc1ccc(Cl)cc1C#Cc1cncc(S(=O)(=O)NCCO)c1,301
7,CS(=O)(=O)Nc1cccc(C#Cc2cc(Cl)ccc2OCC(=O)O)c1,54
8,CCCS(=O)(=O)c1ccc(C)c(C#Cc2cc(Cl)ccc2OC(CC(C)C)C(=O)O)c1 (stereo not drawn),515
9,O=C(O)COc1ccc(Cl)cc1C#Cc1ccncc1,601
10,CN(c1cccc(C#Cc2cc(Cl)ccc2OCC(=O)O)c1)S(C)(=O)=O,122
11,COC1c2ccc(C#Cc3cc(Cl)ccc3OCC(=O)O)cc2S(=O)(=O)C1(C)C (stereo not drawn),21
12,CCCS(=O)(=O)c1ccc(C)c(C#Cc2cc(Cl)ccc2OC(CC)C(=O)O)c1 (stereo not drawn),30
13,CS(=O)(=O)c1cc(C#Cc2cc(Cl)ccc2OCC(=O)O)ccc1-c1ccccc1,5
14,CCCc1ccncc1C#Cc1cc(Cl)ccc1OCC(=O)O,4.3
15,CCCS(=O)(=O)c1ccc(F)c(C#Cc2cc(Cl)ccc2OC(C)(C)C(=O)O)c1,260
16,O=C(O)COc1ccc(Cl)cc1C#Cc1ccc2c(c1)S(=O)(=O)CC2,23
17,CCN(CC)C(=O)c1ccc(C#Cc2cc(Cl)ccc2OCC(=O)O)cc1S(=O)(=O)C(C)C,46
18,CCCS(=O)(=O)c1cccc(C#Cc2cc(C(F)(F)F)ccc2OCC(=O)O)c1,10
19,CN(C)C(=O)c1cccc(C#Cc2cc(Cl)ccc2OCC(=O)O)c1,52
20,N#Cc1ccc(OCC(=O)O)c(C#Cc2ccccc2Cl)c1,24
21,CCN(CC)S(=O)(=O)c1ccc(C)c(C#Cc2cc(Cl)ccc2OCC(=O)O)c1,3.4
22,CC(C)S(=O)(=O)c1cc(C#Cc2cc(Cl)ccc2OCC(=O)O)ccc1C(=O)N1CCOCC1,87
